Assay type in all cases: functional, cell-based
One assay relates to SK-BR-3. The assay is described as follows: Antiproliferative activity against human SKBR3 cells after 72 hrs by MTT assay. The conditions noted are these: SK-BR-3, 72 h. An outline of the steps: (§1)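 Six human breast carcinoma lines of differing molecular and phenotypic character were each exposed to a range of concentrations for 72 h. Proliferation was read by MTT. Results are given as mean percent viability, with IC₅₀ ± SEM calculated per cell line.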

The subject of the next assay is MCF7. The assay is described as follows: Antiproliferative activity against human MCF7 cells after 72 hrs by MTT assay. Particulars: MCF7, 72 h. An outline of the steps:
as §1

Another assay deals with T47D. The assay is described as follows: Antiproliferative activity against human T47D cells after 72 hrs by MTT assay. An outline of the steps: as §1
For another assay, the system named is BT-474. The assay is described as follows: Antiproliferative activity against human BT474 cells after 72 hrs by MTT assay. Particulars: BT-474, 72 h. An outline of the steps: as §1
For the next assay, the system named is MDA-MB-468. The assay is described as follows: Antiproliferative activity against human MDA-MB-468 cells after 72 hrs by MTT assay. The conditions noted are these: MDA-MB-468, 72 h. An outline of the steps: as §1
The test system of a further assay is MDA-MB-231. The assay is described as follows: Antiproliferative activity against human MDA-MB-231 cells after 72 hrs by MTT assay. The conditions noted are these: MDA-MB-231, 72 h. An outline of the steps: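 MDA-MB-231 triple-negative breast cancer cells were exposed to a range of concentrations for 72 h. Proliferation was read by MTT. Results are given as mean percent viability versus concentration, with IC₅₀ ± SEM calculated from the curve.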

Take `C[C@@H]1CC[C@@]2(OC1)O[C@H]1C[C@H]3[C@@H]4CC[C@H]5C[C@@H](O)CC[C@]5(C)[C@H]4C/C(=N\NC(=O)Nc4ccc(Cl)cc4)[C@]3(C)[C@H]1[C@@H]2C`: the IC50 in the assay on SK-BR-3 was determined as 9 µM; in the assay with MCF7, 9.1 µM; in the assay on T47D it was 12 µM; in the assay with BT-474 it was 9.8 µM; in the assay on MDA-MB-468, 11.3 µM; in the assay with MDA-MB-231, 8.5 µM.

Take `C[C@@H]1CC[C@@]2(OC1)O[C@H]1C[C@H]3[C@@H]4CC[C@H]5C[C@@H](O)CC[C@]5(C)[C@H]4C/C(=N\NC(=S)Nc4c(Cl)cccc4Cl)[C@]3(C)[C@H]1[C@@H]2C`: the 50% inhibitory concentration (IC50) in the assay with SK-BR-3 amounted to 9 µM; in the assay with MCF7 it was 6.4 µM; with T47D it was 10.4 µM; in the assay on BT-474, 6.9 µM; in the assay with MDA-MB-468 it was 7.3 µM; in the assay with MDA-MB-231, 6 µM.

For `COc1ccccc1C(=O)O[C@H]1CC[C@@]2(C)[C@@H](CC[C@@H]3[C@@H]2CC(=O)[C@]2(C)[C@@H]4[C@H](C[C@@H]32)O[C@]2(CC[C@@H](C)CO2)[C@H]4C)C1`, the IC50 in the assay on SK-BR-3, with MCF7, in the assay on T47D, in the assay on BT-474, in the assay on MDA-MB-468 and in the assay on MDA-MB-231 was above 40 µM each time.

On to `C[C@@H]1CC[C@@]2(OC1)O[C@H]1C[C@H]3[C@@H]4CC[C@H]5C[C@@H](O)CC[C@]5(C)[C@H]4C/C(=N\NC(=O)Nc4cccc(Cl)c4)[C@]3(C)[C@H]1[C@@H]2C`, for which the IC50 in the assay with SK-BR-3 came out at 9.8 µM; in the assay on MCF7, 9.7 µM; with T47D it was 13 µM; with BT-474 it was 12 µM; with MDA-MB-468, 10.9 µM; with MDA-MB-231 it was 10 µM.

As to `Cc1ccc(S(=O)(=O)NC(=O)N/N=C2\C[C@H]3[C@@H](CC[C@H]4C[C@@H](O)CC[C@@]43C)[C@@H]3C[C@@H]4O[C@]5(CC[C@@H](C)CO5)[C@@H](C)[C@@H]4[C@@]23C)cc1`, the IC50 is 31 µM with SK-BR-3; 29.3 µM with MCF7; above 40 µM in the assay with T47D; above 40 µM with BT-474; 36.4 µM with MDA-MB-468; 28 µM with MDA-MB-231.

As to `COc1ccc(NC(=S)N/N=C2\C[C@H]3[C@@H](CC[C@H]4C[C@@H](O)CC[C@@]43C)[C@@H]3C[C@@H]4O[C@]5(CC[C@@H](C)CO5)[C@@H](C)[C@@H]4[C@@]23C)cc1`, the IC50 with SK-BR-3 was 11.5 µM; in the assay with MCF7, 10.1 µM; with T47D, 14.2 µM; in the assay with BT-474 it was 10.9 µM; with MDA-MB-468, 11.2 µM; in the assay on MDA-MB-231, 9.5 µM.

`C[C@@H]1CC[C@@]2(OC1)O[C@H]1C[C@H]3[C@@H]4CC[C@H]5C[C@@H](OC(=O)c6ccco6)CC[C@]5(C)[C@H]4CC(=O)[C@]3(C)[C@H]1[C@@H]2C`: the IC50 in the assay on SK-BR-3, in the assay with MCF7, in the assay with T47D, with BT-474, with MDA-MB-468 and in the assay on MDA-MB-231 was above 40 µM in each case.

As for `C[C@@H]1CC[C@@]2(OC1)O[C@H]1C[C@H]3[C@@H]4CC[C@H]5C[C@@H](OC(=O)c6ccc(F)cc6)CC[C@]5(C)[C@H]4CC(=O)[C@]3(C)[C@H]1[C@@H]2C`, the IC50 with SK-BR-3 was 36 µM; in the assay with MCF7, 28 µM; in the assay with T47D, 29 µM; in the assay with BT-474 it was 30 µM; with MDA-MB-468 it was 33.4 µM; in the assay on MDA-MB-231 it was 27 µM.

For the compound `C[C@@H]1CC[C@@]2(OC1)O[C@H]1C[C@H]3[C@@H]4CC[C@H]5C[C@@H](O)CC[C@]5(C)[C@H]4C/C(=N\NC(=S)Nc4ccc5c(c4)OCO5)[C@]3(C)[C@H]1[C@@H]2C`, the IC50 amounted to 6.2 µM in the assay with SK-BR-3; 5.3 µM with MCF7; 7.8 µM with T47D; 7.5 µM in the assay on BT-474; 5.9 µM in the assay with MDA-MB-468; 5.5 µM in the assay with MDA-MB-231.

As to `C[C@@H]1CC[C@@]2(OC1)O[C@H]1C[C@H]3[C@@H]4CC[C@H]5C[C@@H](O)CC[C@]5(C)[C@H]4C/C(=N\NC(=S)Nc4ccc(Cl)cc4)[C@]3(C)[C@H]1[C@@H]2C`, the IC50 came out at 14.8 µM in the assay on SK-BR-3; 12 µM with MCF7; 15.1 µM in the assay on T47D; 11.8 µM in the assay with BT-474; 12.8 µM in the assay on MDA-MB-468; 11.5 µM in the assay on MDA-MB-231.

Take `C[C@@H]1CC[C@@]2(OC1)O[C@H]1C[C@H]3[C@@H]4CC[C@H]5C[C@@H](O)CC[C@]5(C)[C@H]4C/C(=N\NC(=O)Nc4ccccc4)[C@]3(C)[C@H]1[C@@H]2C`: the IC50 in the assay on SK-BR-3 was 12 µM; with MCF7 it was 10.4 µM; in the assay on T47D it was 13.5 µM; with BT-474 it was 11.9 µM; in the assay with MDA-MB-468, 11.9 µM; in the assay with MDA-MB-231, 9.2 µM.

Turning to `C[C@@H]1CC[C@@]2(OC1)O[C@H]1C[C@H]3[C@@H]4CC[C@H]5C[C@@H](OC(=O)c6ccc([N+](=O)[O-])cc6)CC[C@]5(C)[C@H]4CC(=O)[C@]3(C)[C@H]1[C@@H]2C`, the IC50 in the assay with SK-BR-3 was 34.9 µM; in the assay with MCF7, 32.4 µM; in the assay on T47D, above 40 µM; in the assay on BT-474, above 40 µM; in the assay with MDA-MB-468 it was above 40 µM; in the assay on MDA-MB-231, 25.3 µM.

In the case of `C[C@@H]1CC[C@@]2(OC1)O[C@H]1C[C@H]3[C@@H]4CC[C@H]5C[C@@H](O)CC[C@]5(C)[C@H]4C/C(=N\NC(=S)Nc4cc(C(F)(F)F)cc(C(F)(F)F)c4)[C@]3(C)[C@H]1[C@@H]2C`, the IC50 in the assay with SK-BR-3 was 8.6 µM; in the assay with MCF7, 8 µM; in the assay with T47D, 11 µM; in the assay on BT-474, 10.8 µM; in the assay with MDA-MB-468, 8.2 µM; with MDA-MB-231, 7.3 µM.

For the compound `C[C@@H]1CC[C@@]2(OC1)O[C@H]1C[C@H]3[C@@H]4CC[C@H]5C[C@@H](O)CC[C@]5(C)[C@H]4C/C(=N\NC(=S)Nc4ccccc4)[C@]3(C)[C@H]1[C@@H]2C`, the IC50 was determined as 9.1 µM in the assay with SK-BR-3; 8 µM in the assay with MCF7; 10.3 µM with T47D; 9.3 µM with BT-474; 8.4 µM with MDA-MB-468; 7.8 µM in the assay with MDA-MB-231.

For `C[C@@H]1CC[C@@]2(OC1)O[C@H]1C[C@H]3[C@@H]4CC[C@H]5C[C@@H](O)CC[C@]5(C)[C@H]4C/C(=N\NC(=S)Nc4ccccc4[N+](=O)[O-])[C@]3(C)[C@H]1[C@@H]2C`, the IC50 in the assay on SK-BR-3 came to 5.5 µM; with MCF7, 5 µM; with T47D, 9 µM; in the assay on BT-474, 6.9 µM; in the assay with MDA-MB-468, 6.1 µM; with MDA-MB-231, 4.3 µM.

For the compound `Cc1ccc(NC(=S)N/N=C2\C[C@H]3[C@@H](CC[C@H]4C[C@@H](O)CC[C@@]43C)[C@@H]3C[C@@H]4O[C@]5(CC[C@@H](C)CO5)[C@@H](C)[C@@H]4[C@@]23C)c(C)c1`, the IC50 with SK-BR-3 turned out to be 4.2 µM; in the assay on MCF7 it was 3 µM; in the assay on T47D, 5.2 µM; in the assay on BT-474, 3.7 µM; in the assay with MDA-MB-468, 3.8 µM; with MDA-MB-231 it was 2.7 µM.

These data come from ChEMBL document CHEMBL4177624, “Rationally designed hecogenin thiosemicarbazone analogs as novel MEK inhibitors for the control of breast malignancies” (Bioorg Med Chem, 2017).
